This passage reports inhibition, Kd and Activity results from ChEMBL document CHEMBL5126600, “Discovery of the First-in-Class G9a/GLP Covalent Inhibitors” (J Med Chem, 2022).

The source made the active and inactive calls. The calls are words filed in the database; no cut-off is given here. Where only a bound is given, the exact number is not on record here.

Experiment [1] concerns the target Histone-lysine N-methyltransferase, H3 lysine-79 specific (Homo sapiens) (UniProt Q8TEK3). In words: Inhibition of N-terminal GST-tagged human DOT1L (1 to 416 residues) expressed in Escherichia coli at 1 uM using 3H-SAM as a substrate relative to control. In a few lines: (§1)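 Contracted 3H-SAM methyl-transfer scintillation proximity assay against a panel of methyltransferases; compound tested at 1 μM in duplicate; inhibition expressed as percent of control enzyme activity.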

For experiment [2], the target named is T1, Histone-lysine N-methyltransferase EHMT2 (Homo sapiens, UniProt Q96KQ7).
T1 sequence (Q96KQ7 whole entry): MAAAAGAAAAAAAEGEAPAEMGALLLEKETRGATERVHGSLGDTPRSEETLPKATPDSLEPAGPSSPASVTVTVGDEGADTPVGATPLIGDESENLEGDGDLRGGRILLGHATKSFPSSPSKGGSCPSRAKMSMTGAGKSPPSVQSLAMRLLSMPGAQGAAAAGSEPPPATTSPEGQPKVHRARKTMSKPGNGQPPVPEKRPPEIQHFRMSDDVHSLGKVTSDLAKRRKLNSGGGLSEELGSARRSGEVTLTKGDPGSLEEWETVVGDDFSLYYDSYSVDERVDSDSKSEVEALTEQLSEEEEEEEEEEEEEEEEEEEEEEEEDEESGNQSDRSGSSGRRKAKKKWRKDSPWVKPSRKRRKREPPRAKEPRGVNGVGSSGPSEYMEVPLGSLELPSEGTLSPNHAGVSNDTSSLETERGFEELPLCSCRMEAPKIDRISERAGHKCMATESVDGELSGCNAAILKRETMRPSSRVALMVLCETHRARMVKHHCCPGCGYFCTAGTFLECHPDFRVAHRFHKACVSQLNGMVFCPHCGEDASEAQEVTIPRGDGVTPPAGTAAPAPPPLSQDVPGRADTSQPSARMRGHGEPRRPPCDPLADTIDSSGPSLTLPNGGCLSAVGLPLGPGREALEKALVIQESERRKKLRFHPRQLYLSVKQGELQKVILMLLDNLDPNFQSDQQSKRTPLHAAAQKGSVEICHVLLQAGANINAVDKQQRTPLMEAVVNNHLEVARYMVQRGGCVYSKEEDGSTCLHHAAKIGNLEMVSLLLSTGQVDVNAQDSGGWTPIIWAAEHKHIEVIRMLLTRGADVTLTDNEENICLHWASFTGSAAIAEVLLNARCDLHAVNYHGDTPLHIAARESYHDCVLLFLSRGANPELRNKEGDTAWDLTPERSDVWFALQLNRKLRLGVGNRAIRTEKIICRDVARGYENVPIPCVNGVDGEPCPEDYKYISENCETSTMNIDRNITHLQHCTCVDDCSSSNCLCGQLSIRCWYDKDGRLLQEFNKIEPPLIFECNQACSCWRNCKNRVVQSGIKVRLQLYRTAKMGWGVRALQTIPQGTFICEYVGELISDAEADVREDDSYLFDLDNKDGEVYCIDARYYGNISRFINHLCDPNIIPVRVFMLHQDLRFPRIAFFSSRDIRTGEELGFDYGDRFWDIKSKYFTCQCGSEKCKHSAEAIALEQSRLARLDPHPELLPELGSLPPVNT
In words: Binding affinity to human G9a (913 to 1193 residues) assessed as dissociation constant by isothermal titration calorimetry method. A digest of the protocol:
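Initial 0.4 μL injection, then 13 injections of 500 μM compound from the syringe, stirred at 750 rpm. Experiment time about 50 min. Data fitted to a single binding site model. Mean ± SD of two independent measurements.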
(In general: In ITC the heat of successive injections is recorded.)

For experiment [3], the target named is Histone-lysine N-methyltransferase SUV39H2 (Homo sapiens) (UniProt Q9H5I1). The experiment in a line: Inhibition of N-terminal fusion protein with C-terminal His-tagged SUV39H2 (46 to 410 residues) (unknown origin) expressed in Escherichia coli at 1 uM using 3H-SAM as a substrate relative to control. A digest of the protocol:
as §1

The target in experiment [4] is Histone-lysine N-methyltransferase EZH2 (Homo sapiens) (UniProt Q15910). The experiment in a line: Inhibition of N-terminal His-tagged EZH2 (2 to 746 residues) (unknown origin) expressed in baculovirus expression system at 1 uM using 3H-SAM as a substrate relative to control. In a few lines: as §1
Experiment [5] has as its target Protein arginine N-methyltransferase 3 (Homo sapiens) (UniProt O60678). In words: Inhibition of N-terminal His-tagged PRMT3 (2 to 531 residues)(unknown origin) expressed in Escherichia coli at 1 uM using 3H-SAM as a substrate relative to control. A digest of the protocol:
as §1

A further experiment concerns K562. In words: Down regulation of H3K9 dimethylation in human K562 cells at 0.2 to 5 uM incubated for 48 hrs by Western blot analysis. The settings on record: dose 0.2-5 µM. Type of experiment: functional, cell-based.
Experiment [6] deals with T2, Histone-lysine N-methyltransferase EHMT2 (Homo sapiens) (UniProt Q96KQ7).
T2 sequence (whole entry): T1 sequence (Q96KQ7 whole entry)
In words: Inhibition of human G9a (913 to 1193 residues) using H3 peptide as substrate in presence of SAM cofactor by scintillation counting method. To be noted: time 5-45 min, TDE = time-dependent effect. In a few lines:
(§2)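 Contracted scintillation proximity assay following 3H-methyl transfer from SAM (1 μM) to H3 peptide (0.05 μM) by G9a or GLP (5 nM each), with preincubation times of 5, 15 or 45 min; four replicates.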

Experiment [7] has as its target Histone-lysine N-methyltransferase SETD2 (Homo sapiens) (UniProt Q9BYW2). The experiment in a line: Inhibition of SETD2 (unknown origin) at 1 uM using 3H-SAM as a substrate relative to control. A digest of the protocol: as §1
Experiment [8] concerns the target Histone-lysine N-methyltransferase NSD2 (Homo sapiens) (UniProt O96028). In words: Inhibition of NSD2 (2 to 1365 residues) (unknown origin) at 1 uM expressed in baculovirus expression system using 3H-SAM as a substrate relative to control. In a few lines: as §1
For experiment [9], the target named is Histone-lysine N-methyltransferase EHMT1 (Homo sapiens) (UniProt Q9H9B1). The experiment in a line: Inhibition of human GLP (982 to 1266 residues) using H3 peptide as substrate in presence of SAM cofactor by scintillation counting method. To be noted: time 5-45 min, TDE = time-dependent effect. In a few lines: as §2
A further experiment deals with MDA-MB-231. The experiment in a line: Down regulation of H3K9 dimethylation in human MDA-MB-231 cells after 24 to 72 hrs by Western blot analysis. Type of experiment: functional, cell-based. To be noted: dose 0.2-5 µM, time lower […], time upper 72.0 hrs, DDE = dose-dependent effect. For orientation: In western blotting, separated proteins are transferred to a membrane and probed.

Experiment [10] concerns the target Histone-lysine N-methyltransferase 2A (Homo sapiens) (UniProt Q03164). The experiment in a line: Inhibition of N-terminal His-tagged MLL1 (3745 to 3969 residues) (unknown origin) expressed in Escherichia coli at 1 uM using 3H-SAM as a substrate relative to control. A digest of the protocol:
as §1

Experiment [11] concerns the target Histone-lysine N-methyltransferase, H3 lysine-36 specific (Homo sapiens) (UniProt Q96L73). In words: Inhibition of N-terminal His-tagged NSD1 (1538 to 2696 residues) (unknown origin) expressed in baculovirus expression system at 1 uM using 3H-SAM as a substrate relative to control. In a few lines: as §1
Experiment [12] concerns the target Protein arginine N-methyltransferase 1 (Homo sapiens) (UniProt Q99873). In words: Inhibition of N-terminal GST tagged PRMT1 (2 to 371 residues) (unknown origin) expressed in Escherichia coli at 1 uM using 3H-SAM as a substrate relative to control. In a few lines: as §1

Histone-lysine N-methyltransferase NSD2 (Homo sapiens), sequence (O96028 whole entry, the tested form may be a part): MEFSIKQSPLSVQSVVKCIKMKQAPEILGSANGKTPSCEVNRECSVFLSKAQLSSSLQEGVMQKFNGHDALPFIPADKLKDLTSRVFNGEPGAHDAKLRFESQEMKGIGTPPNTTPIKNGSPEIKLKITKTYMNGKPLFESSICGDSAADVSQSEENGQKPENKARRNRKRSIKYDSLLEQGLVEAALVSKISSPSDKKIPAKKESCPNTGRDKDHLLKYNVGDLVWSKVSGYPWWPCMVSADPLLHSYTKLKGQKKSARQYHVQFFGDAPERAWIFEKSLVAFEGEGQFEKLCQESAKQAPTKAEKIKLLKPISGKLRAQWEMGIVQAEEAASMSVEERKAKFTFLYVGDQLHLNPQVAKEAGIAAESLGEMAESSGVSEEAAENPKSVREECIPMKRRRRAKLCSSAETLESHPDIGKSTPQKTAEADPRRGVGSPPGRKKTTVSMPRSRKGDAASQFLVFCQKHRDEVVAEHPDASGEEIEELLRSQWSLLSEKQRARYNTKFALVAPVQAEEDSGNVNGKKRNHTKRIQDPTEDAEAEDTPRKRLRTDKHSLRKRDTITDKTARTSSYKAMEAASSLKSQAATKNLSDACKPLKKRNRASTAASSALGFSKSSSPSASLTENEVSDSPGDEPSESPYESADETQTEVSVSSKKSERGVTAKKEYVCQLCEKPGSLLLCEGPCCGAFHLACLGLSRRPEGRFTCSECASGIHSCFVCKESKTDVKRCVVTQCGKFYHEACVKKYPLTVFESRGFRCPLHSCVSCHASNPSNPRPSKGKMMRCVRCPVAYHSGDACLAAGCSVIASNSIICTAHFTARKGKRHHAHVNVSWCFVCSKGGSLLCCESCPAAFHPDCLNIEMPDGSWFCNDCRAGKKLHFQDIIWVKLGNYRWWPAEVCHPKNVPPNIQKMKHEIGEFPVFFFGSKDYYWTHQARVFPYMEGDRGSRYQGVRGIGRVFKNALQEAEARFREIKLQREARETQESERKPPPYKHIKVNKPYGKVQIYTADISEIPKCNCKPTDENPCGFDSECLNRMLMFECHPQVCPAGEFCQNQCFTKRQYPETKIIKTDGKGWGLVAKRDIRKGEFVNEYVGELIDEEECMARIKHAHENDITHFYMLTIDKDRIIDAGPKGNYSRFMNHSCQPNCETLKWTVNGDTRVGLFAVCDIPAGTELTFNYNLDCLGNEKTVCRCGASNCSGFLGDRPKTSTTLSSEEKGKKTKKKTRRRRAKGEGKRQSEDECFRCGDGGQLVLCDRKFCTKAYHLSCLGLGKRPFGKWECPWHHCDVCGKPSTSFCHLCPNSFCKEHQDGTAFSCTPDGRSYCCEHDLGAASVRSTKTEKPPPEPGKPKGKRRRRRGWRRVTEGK
Histone-lysine N-methyltransferase SUV39H2 (Homo sapiens), sequence (Q9H5I1 whole entry, the tested form may be a part): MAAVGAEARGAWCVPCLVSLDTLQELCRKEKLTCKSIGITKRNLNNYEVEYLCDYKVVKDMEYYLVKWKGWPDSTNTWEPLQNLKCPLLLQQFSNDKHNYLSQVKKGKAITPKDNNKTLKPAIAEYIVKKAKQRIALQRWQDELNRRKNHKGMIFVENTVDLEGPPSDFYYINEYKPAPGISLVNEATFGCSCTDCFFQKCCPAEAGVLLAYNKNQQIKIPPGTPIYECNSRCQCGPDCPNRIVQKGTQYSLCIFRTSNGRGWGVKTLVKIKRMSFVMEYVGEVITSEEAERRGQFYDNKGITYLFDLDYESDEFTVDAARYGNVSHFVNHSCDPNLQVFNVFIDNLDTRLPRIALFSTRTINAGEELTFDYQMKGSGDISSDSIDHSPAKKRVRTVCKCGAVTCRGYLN
Histone-lysine N-methyltransferase SETD2 (Homo sapiens), sequence (Q9BYW2 whole entry, the tested form may be a part): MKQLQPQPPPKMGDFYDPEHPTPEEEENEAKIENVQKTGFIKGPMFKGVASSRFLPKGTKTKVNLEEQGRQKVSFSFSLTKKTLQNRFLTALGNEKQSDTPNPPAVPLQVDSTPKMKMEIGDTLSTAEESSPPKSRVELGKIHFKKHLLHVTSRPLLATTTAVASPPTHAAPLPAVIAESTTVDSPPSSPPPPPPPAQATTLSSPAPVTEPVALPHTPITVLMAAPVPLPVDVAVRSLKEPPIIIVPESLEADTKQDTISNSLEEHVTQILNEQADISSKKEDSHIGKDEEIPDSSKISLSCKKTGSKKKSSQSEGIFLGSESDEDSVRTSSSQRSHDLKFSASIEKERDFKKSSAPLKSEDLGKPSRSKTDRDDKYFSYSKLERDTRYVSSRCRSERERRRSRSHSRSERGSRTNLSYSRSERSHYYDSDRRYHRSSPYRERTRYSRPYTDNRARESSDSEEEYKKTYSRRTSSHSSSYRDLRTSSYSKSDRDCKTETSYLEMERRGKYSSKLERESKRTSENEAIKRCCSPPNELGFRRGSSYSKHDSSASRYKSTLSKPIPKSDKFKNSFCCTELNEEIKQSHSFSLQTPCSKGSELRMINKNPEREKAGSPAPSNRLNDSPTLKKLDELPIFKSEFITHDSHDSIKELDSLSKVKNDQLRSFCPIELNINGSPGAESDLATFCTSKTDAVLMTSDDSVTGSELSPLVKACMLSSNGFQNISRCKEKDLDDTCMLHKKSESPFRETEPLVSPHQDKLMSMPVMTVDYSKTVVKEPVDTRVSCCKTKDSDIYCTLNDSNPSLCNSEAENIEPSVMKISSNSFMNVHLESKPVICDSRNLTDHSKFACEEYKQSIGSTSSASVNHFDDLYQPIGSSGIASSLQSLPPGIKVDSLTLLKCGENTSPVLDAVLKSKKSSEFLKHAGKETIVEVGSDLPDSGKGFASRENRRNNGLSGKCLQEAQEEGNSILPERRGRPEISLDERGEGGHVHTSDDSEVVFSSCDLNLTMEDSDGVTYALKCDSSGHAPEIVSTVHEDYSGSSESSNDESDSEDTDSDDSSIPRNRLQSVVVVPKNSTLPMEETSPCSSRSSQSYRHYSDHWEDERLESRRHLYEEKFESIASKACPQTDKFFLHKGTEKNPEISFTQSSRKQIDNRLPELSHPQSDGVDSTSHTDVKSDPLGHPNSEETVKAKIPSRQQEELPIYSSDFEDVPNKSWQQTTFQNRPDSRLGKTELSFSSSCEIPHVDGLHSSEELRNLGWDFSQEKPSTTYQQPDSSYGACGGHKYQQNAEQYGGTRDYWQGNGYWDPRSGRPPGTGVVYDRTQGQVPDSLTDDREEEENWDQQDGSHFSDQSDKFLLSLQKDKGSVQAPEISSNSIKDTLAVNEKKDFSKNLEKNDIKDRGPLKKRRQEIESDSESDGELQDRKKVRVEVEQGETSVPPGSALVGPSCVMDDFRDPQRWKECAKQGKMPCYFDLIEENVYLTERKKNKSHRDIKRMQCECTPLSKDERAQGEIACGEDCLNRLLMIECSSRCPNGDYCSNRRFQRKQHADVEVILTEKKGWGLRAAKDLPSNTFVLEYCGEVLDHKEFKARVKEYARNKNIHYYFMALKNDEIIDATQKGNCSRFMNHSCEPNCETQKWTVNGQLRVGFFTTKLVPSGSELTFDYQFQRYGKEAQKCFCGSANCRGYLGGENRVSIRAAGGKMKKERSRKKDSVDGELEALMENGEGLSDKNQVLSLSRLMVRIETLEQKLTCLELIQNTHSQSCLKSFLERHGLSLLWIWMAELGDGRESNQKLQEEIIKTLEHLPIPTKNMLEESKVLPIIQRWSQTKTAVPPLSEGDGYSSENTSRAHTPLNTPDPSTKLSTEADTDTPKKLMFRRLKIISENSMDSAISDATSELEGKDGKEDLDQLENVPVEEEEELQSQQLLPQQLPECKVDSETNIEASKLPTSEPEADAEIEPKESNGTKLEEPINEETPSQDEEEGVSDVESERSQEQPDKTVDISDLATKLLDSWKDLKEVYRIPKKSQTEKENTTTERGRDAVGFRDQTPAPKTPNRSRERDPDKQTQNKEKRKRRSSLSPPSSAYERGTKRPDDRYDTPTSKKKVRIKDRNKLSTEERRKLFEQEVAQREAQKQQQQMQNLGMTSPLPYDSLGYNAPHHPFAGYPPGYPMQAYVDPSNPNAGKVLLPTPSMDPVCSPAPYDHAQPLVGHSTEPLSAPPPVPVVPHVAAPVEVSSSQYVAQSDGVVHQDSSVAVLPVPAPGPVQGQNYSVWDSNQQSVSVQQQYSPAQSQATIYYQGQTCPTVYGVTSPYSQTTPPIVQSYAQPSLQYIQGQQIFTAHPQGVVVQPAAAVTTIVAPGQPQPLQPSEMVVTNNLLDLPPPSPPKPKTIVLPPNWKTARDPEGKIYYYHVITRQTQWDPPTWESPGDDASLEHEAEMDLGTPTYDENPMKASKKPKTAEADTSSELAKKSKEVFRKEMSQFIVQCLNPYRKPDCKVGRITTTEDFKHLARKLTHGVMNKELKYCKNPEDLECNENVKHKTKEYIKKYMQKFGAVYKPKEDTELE
Protein arginine N-methyltransferase 3 (Homo sapiens), sequence (O60678 2-531 limits assumed): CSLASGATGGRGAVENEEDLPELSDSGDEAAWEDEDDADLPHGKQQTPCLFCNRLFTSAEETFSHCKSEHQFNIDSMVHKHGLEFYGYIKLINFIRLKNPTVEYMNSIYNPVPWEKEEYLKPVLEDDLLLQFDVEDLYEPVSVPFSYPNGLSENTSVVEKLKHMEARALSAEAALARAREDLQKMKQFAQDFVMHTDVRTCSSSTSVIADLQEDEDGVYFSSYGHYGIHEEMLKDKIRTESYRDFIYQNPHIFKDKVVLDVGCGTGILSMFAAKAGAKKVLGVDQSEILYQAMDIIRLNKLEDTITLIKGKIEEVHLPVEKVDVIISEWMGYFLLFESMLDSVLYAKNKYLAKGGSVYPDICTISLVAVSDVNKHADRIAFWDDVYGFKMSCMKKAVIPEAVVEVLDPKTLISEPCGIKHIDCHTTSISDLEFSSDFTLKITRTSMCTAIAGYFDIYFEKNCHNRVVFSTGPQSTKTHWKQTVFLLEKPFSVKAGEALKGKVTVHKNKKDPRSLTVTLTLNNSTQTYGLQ

`C=CC(=O)Nc1cc(NC2CCN(C(C)C)CC2)c2cc(OC)c(OCCCN3CCCC3)cc2n1`: the inhibition was below 50% in [1]; below 50% in [3]; below 50% in [4]; below 50% in [5]; “Tde” in experiment [6]; below 50% in [7]. Moreover, the inhibition in experiment [8] is below 50%; in experiment [9], “Tde”; in [10], below 50%; in [11] it was below 50%; in experiment [12], below 50%. Moreover, the Kd in [2] turned out to be 44 nM. Also, the outcome in the experiment with K562 was Active. Besides, the Activity entry with MDA-MB-231 was “Dde”.

For orientation: inhibition means the share of the control response that was lost under treatment. For orientation: Kd means the concentration at which binding is half-saturated.
